Reference: article PMC9016318 (Cancer Research and Treatment : Official Journal of Korean …, 2021)
No end group written: not given here.

Assays:
ICIK cells = assay: CCK-8 cytotoxicity, ICIK cells; format: cell-based, human; conditions: CCK-8, 64 μM, 24 hours
Outline: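 ICIK cells were human blood PBMCs, Ficoll-separated, held overnight at 4°C on anti-CD3 (OKT3, 10 μg/mL) coated dishes, then grown 10 days in RPMI 1640/10% FBS with IFN-γ 2000 U/mL and IL-2 10 ng/mL. They were seeded at 4,000/well and cultured 24 h. Test peptide at 1–64 μM was added for 24 h, then CCK-8 for 2 h, and absorbance read at 450. Viability was blank/baseline-corrected against untreated wells.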

Cal27 cells = assay: CCK-8 cytotoxicity, Cal27 cells; format: cell-based, human; conditions: CCK-8, 64 μM, 24 hours
Outline: (§1)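 Cells were seeded in 96-well plates and cultured 24 h: Jurkat T at 4,000/well, Cal27 at 2,000/well. Test peptide was added at 1–64 μM for 24 h, then CCK-8 for 2 h, and absorbance was read at 450. Viability % = (sample − no-cell baseline with peptide)/(untreated control − no-cell blank) × 100. Data are mean±standard error of three separate experiments.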

Jurkat T cells = assay: CCK-8 cytotoxicity, Jurkat T cells; format: cell-based, human; conditions: CCK-8, 64 μM, 24 hours
Outline: as §1

[1] = molecular target: human recombinant PD-1 protein (human, UniProt Q15116); assay: SPR
Sequence of human recombinant PD-1 protein (Q15116 25-170): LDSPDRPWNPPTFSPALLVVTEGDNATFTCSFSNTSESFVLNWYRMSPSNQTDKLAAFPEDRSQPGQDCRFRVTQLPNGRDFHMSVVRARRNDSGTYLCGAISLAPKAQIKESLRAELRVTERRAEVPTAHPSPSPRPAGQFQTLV

Molecule	cytotoxicity to ICIK cells (ICIK cells)	cytotoxicity to stimulated Cal27 cells (Cal27 cells)	cytotoxicity to Jurkat T cells (Jurkat T cells)	Kd [1] [µM]
SRLKEIANSPTQFWRMVARNTLGNGAKQSLNIEHARL [nABP284]	not directly cytotoxic	not directly cytotoxic	not directly cytotoxic	
SRLKEIANSPTQFWRMVARNTLGNGAKQSLNIEHARL [nABP284]				11.8
